Measured values of several laboratories.
Each line is one published result; the experiments were not run side by side.
Target: Serine/threonine-protein kinase PAK 5 (PAK5, Homo sapiens, UniProt Q9P286)

C[C@@H]1CN(c2cc(-c3n[nH]c4ccc(OC5(C)CC5)cc34)ncn2)C[C@H](C)O1
remaining binding (cell-free assay, competition with immobilised ligand; 0.1 µM): 86%

O=C(NCC1CCOCC1)c1n[nH]cc1NC(=O)c1c(F)cccc1F
remaining binding (binding, competition with immobilised ligand; 1 µM): 79%

O=C(NCCCN1CCOCC1)c1ccc(Nc2nccc(-c3cc4ccccc4s3)n2)cc1
remaining binding (binding, competition with immobilised ligand; 1 µM): 81%

N[C@@H]1CCN(c2nccc(-c3cnn4ncccc34)n2)C1
remaining binding (binding; 1 µM): 78%

C[C@@]1(Cc2ccc(C#N)cc2)C(=O)N(c2cc(Cl)cc(Cl)c2)c2ncc(C(=O)NC3(c4nc(C5CCC5)no4)CC3)n21
remaining binding (cell-free assay, competition with immobilised ligand; 1 µM): 100%

O=C(c1ccc(Nc2ncc(Cl)c(-c3cc4ccccc4s3)n2)cc1)N1CCC(N2CCCC2)CC1
remaining binding (binding, competition with immobilised ligand; 1 µM): 77%

CN(c1nccc(-c2cnn3ncccc23)n1)C1CC1
remaining binding (binding; 1 µM): 100%

COc1cnc(Nc2cccc(S(N)(=O)=O)c2)nc1N1CCN(c2ccccc2)C(=O)C1
remaining binding (binding, competition with immobilised ligand; 1 µM): 82%

O=C(c1ccc(Nc2nccc(-c3cc4ccccc4s3)n2)cc1)N1CCC(N2CCCC2)CC1
remaining binding (binding, competition with immobilised ligand; 1 µM): 79%

C[C@@H]1CCN(c2nccc(-c3cnn4ncccc34)n2)C1
remaining binding (binding; 1 µM): 90%

CS(=O)(=O)c1cc(C2(NC(=O)c3cncc4c3cnn4-c3ccc(F)cc3)CC2)ccn1
remaining binding (cell-free assay, competition with immobilised ligand; 1 µM): 100%

COc1cnc(Nc2cccc(S(N)(=O)=O)c2)nc1N1CCN(c2ccccc2)CC1
remaining binding (binding, competition with immobilised ligand; 1 µM): 69%

F[C@@H]1CCN(c2nccc(-c3cnn4ncccc34)n2)C1
remaining binding (binding; 1 µM): 100%

O=C(NCCCC1CCCCC1)c1ccc(CNC(=O)c2cnn(-c3ccccc3)c2C(F)(F)F)cc1
remaining binding (cell-free assay, competition with immobilised ligand; 0.1 µM): 100%

CC1CCCN1c1nccc(-c2cnn3ncccc23)n1 (centres unmarked)
remaining binding (binding; 1 µM): 70%

COc1ccc2c(O[C@@H]3C[C@H]4C(=O)N[C@]5(C(=O)O)CC5/C=C\CCCCC[C@H](NC(=O)OC5CCCC5)C(=O)N4C3)cc(-c3csc(NC(=O)C(C)C)n3)nc2c1C (some centres unmarked)
remaining binding (cell-free assay, competition with immobilised ligand; 1 µM): 100%

COc1ccnn2ncc(-c3ccnc(N(C)C)n3)c12
remaining binding (binding; 1 µM): 94%

CCN1CCN(Cc2ccc(C(=O)Nc3ccc(C)c(Oc4ccc5c(c4)CC(=O)N5)c3)cc2C(F)(F)F)CC1
remaining binding (binding, competition with immobilised ligand; 1 µM): 86%

COc1ccc2c(c1)O[C@H](c1ccc(OC)c(OC)c1)C[C@@H]2NC(=O)C1(c2ccc3c(c2)OC(F)(F)O3)CC1
remaining binding (cell-free assay, competition with immobilised ligand; 1 µM): 100%

COc1ncc2cc3ccccc3nc2c1C#N
remaining binding (cell-free assay, competition with immobilised ligand; 5 µM): 100%
